High-throughput results (PubChem)
CXCR6 block = blocks human CXCR6 beta-arrestin recruitment. CHO-K1 PathHunter CXCR6 beta-arrestin, luminescence. O00574. 0.36% of 360,000 active. AID 602244. inhibition, % at 20 µM; in the data active = inhibition above about 34%, passing the limit was not always enough;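 note: antagonist mode with CXCL16 agonist at 10 nM final; 0% = 10 nM CXCL16 with DMSO and 100% = unstimulated wells without agonist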
EBI2 block = antagonists of human EBI2 receptor; 0.81% of 360,000 active; AID 651636; inhibition, % at 5 µM; EBI2 beta-arrestin recruitment, luminescence, 7a,25-OHC stimulated; in the data active = inhibition above about 38%;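 note: enzyme fragment complementation signal reports receptor beta-arrestin coupling in cells; 0% = agonist plus DMSO wells and 100% = wells without agonist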
CCR6 antag = CCR6 (human) receptor antagonism. AID 493098. inhibition, % at 20 µM. 0.49% of 340,000 active. CHO-K1 CCR6 PathHunter beta-arrestin, luminescence, CCL20-stimulated;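 active = compounds whose inhibition of the agonist-driven luminescence signal at 20 µM reaches about 50%, limit read from the data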;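 note: cells stimulated with CCL20 at 14 nM final; plate controls were DMSO with CCL20 for no effect and DMSO without agonist for full effect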
APJ antag = blocks the human apelin receptor APJ | P35414 | CHO-K1 APJ beta-arrestin complementation, luminescence | inhibition, % at 20 µM | 0.32% of 330,000 active | AID 2521;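 active = inhibition above about 40% at 20 µM, limit read from the data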;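 note: cells challenged with 10 nM apelin-13 agonist together with compound; plate controls were apelin-13 plus DMSO wells for no effect and DMSO wells lacking apelin-13 for full effect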
Target sequence (P35414 whole entry, looked up): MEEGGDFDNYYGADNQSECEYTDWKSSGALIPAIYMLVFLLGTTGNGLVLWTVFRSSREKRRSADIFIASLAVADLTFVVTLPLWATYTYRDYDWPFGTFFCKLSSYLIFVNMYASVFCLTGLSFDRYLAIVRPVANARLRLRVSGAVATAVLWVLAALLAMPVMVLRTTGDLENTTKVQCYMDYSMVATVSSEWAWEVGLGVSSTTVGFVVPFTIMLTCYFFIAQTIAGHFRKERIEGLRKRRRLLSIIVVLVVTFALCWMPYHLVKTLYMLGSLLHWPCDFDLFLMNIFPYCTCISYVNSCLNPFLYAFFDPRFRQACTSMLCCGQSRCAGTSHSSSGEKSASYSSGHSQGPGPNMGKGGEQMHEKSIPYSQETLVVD
APJ ag = agonists of human APJ apelin receptor; P35414; CHO-K1 APJ PathHunter beta-arrestin, luminescence; 0% DMSO wells, 100% apelin; activation, % at 20 µM; 0.11% of 330,000 active; AID 2520;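 active = activation more than six SD over the plate average, tested at 20 µM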;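 note: 0% = DMSO alone and 100% = apelin-13 at 10 nM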
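Assay system: engineered CHO-K1 APJ arrestin reporter cells; Amount: 1000 CHO-K1 reporter cells seeded per well; Dosing: one dose, 20 µM compound, 1% DMSO; Times: compound stimulation 90 min at 25 °C, detection 60 min; Measured by: luminescent beta-gal fragment complementation, chemiluminescent substrate; Read-out: APJ–arrestin association signal; Controls: DMSO vs Apelin-13 10 nM.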
EBI2 conf = EBI2 (human) antagonism, single concentration confirmation. shares compounds with EBI2 block. EBI2 beta-arrestin luminescence, 7a,25-OHC antagonism. AID 651997. inhibition, % at 5 µM. 29% of 2,400 active;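 active = inhibition of at least 50%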
EBI2 agonist = activates EBI2, counter-screen for EBI2 antagonists. shares compounds with EBI2 block. EBI2-expressing cells, agonist mode, luminescence, 60 min; 0% vehicle, 100% 7α,25-dihydroxycholesterol control. activation, % at 5 µM. 2,400 tested, under 10 active;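 active = activation of at least 50%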
bGal cs = beta-galactosidase inhibition counter-screen; shares compounds with EBI2 block; purified beta-galactosidase, luminescent Galacton Star, 15 min; inhibition, % at 5 µM; 1% of 2,400 active;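 active = replicate-average signal at least 3 plate SD below neutral wells, shown as high inhibition, flagging enzyme-inhibiting false positives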;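 note: 0% = DMSO wells with enzyme and 100% = wells lacking enzyme; higher means stronger loss of beta-gal luminescence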
Active calls of the source: *; x = not tested or not shown. Most compounds without a hit are left out; they make up all but 1.5% or so of the library.

SMILES	CXCR6 block	EBI2 block	CCR6 antag	APJ antag	APJ ag	EBI2 conf	EBI2 agonist	bGal cs
Cc1ccc(/C=C2\CCC(C3CCCC3)C2=O)cc1 (stereo unspecified)	-4	3	13	-11	-1	x	x	x
CC(C)NC(=O)N(C)C[C@H]1Oc2c(NC(=O)C3CCCCC3)cccc2C(=O)N([C@H](C)CO)C[C@@H]1C	3	-16	-1	-6	-1	x	x	x
CCCN1C(=O)c2ccc(C(=O)Nc3cc(C)on3)cc2C1=O	4	-9	-12	-15	-6	x	x	x
C=CCNc1ncnc2c1ncn2[C@H]1CN(CCc2ccccc2)C[C@@H](CO)O1	2	2	x	x	x	x	x	x
CCOC(=O)C1CCN(C(=O)c2ccc(OC3CCN(C(=O)COC)CC3)cc2)CC1	4	-14	-3	17	1	x	x	x
COCCOC(=O)c1c(NC(=O)CN2CCc3ccccc32)sc(C(N)=O)c1C	-8	70*	5	4	0	22	-1	-11
CCNC(=O)C1(C)CCN(C(=O)c2cccc3ccccc23)C1 (stereo unspecified)	-2	-12	x	x	x	x	x	x
CC(=O)Nc1ccc(S(=O)(=O)N2CCC(C(=O)c3ccc(Cl)cc3)CC2)cc1	-1	54*	9	-2	3	19	2	9
COc1cc(-c2ccc3c(=O)c4ccccc4sc3c2)cc(OC)c1OC	-6	44*	-8	1	-2	27	-1	-10
O=C1C=C(c2ccc3ncccc3c2)C[C@@H](c2ccc(Cl)cc2)C1	10	87*	20	-1	-6	75*	-1	-8
FC(F)(F)Oc1ccccc1C(c1nnnn1Cc1ccccc1)N1CCN(C/C=C/c2ccccc2)CC1 (stereo unspecified)	23	67*	x	x	x	24	-1	6
Cc1cc(Cl)ccc1OCCCC(=O)N1CCN(S(=O)(=O)c2ccccc2)CC1	-3	63*	10	0	-3	36	-1	5
COc1ccc(C(=O)/C(C#N)=N/Nc2ccccc2[N+](=O)[O-])cc1	34	3	42	32	-2	x	x	x
O=C(c1ccc(Br)cc1)N1CCC(C(=O)N2CCN(c3ccccc3)CC2)CC1	-8	79*	25	10	-2	39	0	-11
CCOC(=O)[C@@H](NC(=O)CC[C@H]1O[C@@H](n2ccc(=O)[nH]c2=O)[C@H](O)[C@@H]1O)C(C)C	-6	-1	x	x	x	x	x	x
Nc1[nH]c(C(=O)c2ccccc2)c(-c2ccncc2)c1C(=O)NCCc1c[nH]c2ccccc12	2	19	x	x	x	x	x	x
CCOC(=O)c1ccc(S(=O)(=O)N2CCN(C(=O)c3cc(=O)c4ccccc4o3)CC2)cc1	8	60*	11	1	-3	27	0	7
Cc1ccc2oc(=O)c3cnn(CC(=O)N(CCC(C)C)Cc4ccco4)c3c2c1	3	86*	6	3	3	76*	2	-2
Cc1ccc(C)c(N(CC(=O)Nc2cc(Cl)ccc2Oc2ccccc2)S(C)(=O)=O)c1	2	39	20	15	-6	x	x	x
O=C(COc1ccc(Br)cc1F)N1CCN(c2ncccn2)CC1	3	46*	1	6	-2	27	0	6
Cc1ccc(S(=O)(=O)N2CCCN(C(=O)c3cc4ccccc4[nH]3)CC2)cc1	-2	54*	13	-6	-3	34	1	10
CC1(Cc2ccc3ccccc3n2)C(=O)Nc2ccc(OC(F)(F)F)cc21 (stereo unspecified)	-1	-6	x	x	x	x	x	x
COc1ccc(NC(=O)c2ccc3c(c2)C(=O)N(CC2CCCO2)C3=O)cc1 (stereo unspecified)	-5	80*	0	9	1	50	1	7
CC(C)C(NS(=O)(=O)c1ccccc1)C(=O)OCC(=O)NNC(=O)c1ccccc1 (stereo unspecified)	-9	53*	-2	-40	-8	42	0	2
CSc1ccc(/C=C/C(=O)N2CCN(c3ccccn3)CC2)cc1	-3	93*	10	3	-1	81*	0	-15
SMILES	CXCR6 block	EBI2 block	CCR6 antag	APJ antag	APJ ag	EBI2 conf	EBI2 agonist	bGal cs
CCOc1ccc(OCC)c(NC(=O)CN(c2ccc(OC)cc2)S(=O)(=O)c2c(C)noc2C)c1	4	69*	12	-2	-2	21	0	1
CC(=O)C1=C(O)C(=O)N(c2ccc(Br)cn2)C1c1cccc([N+](=O)[O-])c1 (stereo unspecified)	-8	14	9	12	-4	x	x	x
CN1c2ccccc2C2(C)CCCC3=Cc4cccc([N+](=O)[O-])c4OC312 (stereo unspecified)	13	41*	28	15	-4	0	-1	-11
COc1ccc(S(=O)(=O)Nc2cccc3c2O[C@H](CN(C)Cc2ccc(Cl)c(Cl)c2)[C@@H](C)CN([C@H](C)CO)C3=O)cc1	1	60*	13	1	-2	59*	-1	4
CC(C)[C@@H]1O[C@H](CCc2ccccc2)CC2=C1C(=O)OC(C)(C)O2	2	9	x	x	x	x	x	x
O=C(NC(c1ccc(F)cc1)c1ccc2ccccc2n1)C1CCN(CCOc2ccc(F)cc2)CC1 (stereo unspecified)	12	39	x	x	x	x	x	x
N#Cc1c(N)[nH]c(C(=O)c2ccccc2)c1-c1ccc(Cl)cc1	6	17	x	x	x	x	x	x
O=C(N[C@@H]1CC[C@@H](CCNC(=O)C2CCOCC2)O[C@@H]1CO)c1ccncc1	x	-16	x	x	x	x	x	x
Cc1ccc(/C=C/C(=O)N2CCCN(C(=O)/C=C/c3ccc(C)cc3)CC2)cc1	-14	94*	-8	-5	0	82*	1	-1
COC(=O)c1[nH]c2cc(C)ccc2c1NC(=O)CN1CCOCC1	0	-5	9	13	2	x	x	x
CC(=O)O[C@H]1CC[C@@]2(C)C(CCC3C2CC[C@]2(C)OC(=O)CCC32)C1 (stereo partly specified)	1	2	3	4	-3	x	x	x
O[C@@H]1CN(Cc2cccs2)[C@@H](c2ccccc2)C[C@H]1n1cc(-c2ccc(F)cc2)nn1	10	17	x	x	x	x	x	x
S=C1NC[C@H](c2ccccc2)N1CCCCC1CCCCC1	-7	46*	25	2	-4	33	0	7
COc1cc(NS(=O)(=O)c2ccc(NC(C)=O)cc2)nc(OC)n1	-4	-4	-11	9	1	x	x	x
COc1cccc(CN(C)C(=O)Cc2c[nH]c3ccccc23)c1OC	4	6	7	8	-3	x	x	x
